Reference: PMC3158287 (Nature chemical biology, 2011)
Positions count from the first letter of the chain named. pKd, pKi: −log10 of the molar value.

What was measured:
[1] = target: T1, OSBP^M446W (Homo sapiens, UniProt P22059, M446W); assay: [3H]25-OHC binding assay, OSBP M446W mutant
T1 sequence (P22059 1-807 M446W): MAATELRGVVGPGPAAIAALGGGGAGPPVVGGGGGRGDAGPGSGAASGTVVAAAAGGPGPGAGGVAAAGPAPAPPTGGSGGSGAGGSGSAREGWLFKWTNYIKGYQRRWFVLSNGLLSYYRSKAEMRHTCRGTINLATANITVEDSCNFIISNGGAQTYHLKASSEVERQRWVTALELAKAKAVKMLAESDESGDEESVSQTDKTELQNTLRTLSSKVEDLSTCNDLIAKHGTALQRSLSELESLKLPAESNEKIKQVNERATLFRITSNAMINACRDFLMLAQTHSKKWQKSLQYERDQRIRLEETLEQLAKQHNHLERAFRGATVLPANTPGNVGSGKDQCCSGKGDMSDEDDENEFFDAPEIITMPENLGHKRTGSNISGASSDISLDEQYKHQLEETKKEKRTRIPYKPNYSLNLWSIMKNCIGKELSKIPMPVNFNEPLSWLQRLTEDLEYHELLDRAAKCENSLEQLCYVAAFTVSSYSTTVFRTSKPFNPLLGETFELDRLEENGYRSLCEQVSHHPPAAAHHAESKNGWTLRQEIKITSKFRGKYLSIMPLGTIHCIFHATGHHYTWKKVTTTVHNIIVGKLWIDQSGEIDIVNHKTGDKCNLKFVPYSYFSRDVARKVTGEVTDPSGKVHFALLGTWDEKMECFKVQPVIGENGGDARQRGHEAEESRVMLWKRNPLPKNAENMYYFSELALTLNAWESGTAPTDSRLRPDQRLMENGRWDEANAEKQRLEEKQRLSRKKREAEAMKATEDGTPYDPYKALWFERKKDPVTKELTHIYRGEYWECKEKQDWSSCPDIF

[2] = target: T2, OSBP^V582M (Homo sapiens, UniProt P22059, V582M); assay: [3H]25-OHC binding assay, OSBP V582M mutant
T2 sequence (P22059 1-807 V582M): T1 sequence (P22059 1-807 M446W) with W446M, V582M

[3] = target: T3, OSBP (Homo sapiens, UniProt P22059); assay: OSBP protein levels by western blotting; assay type: cell-based; conditions: HCT-116 cells
T3 sequence (P22059 1-807): T1 sequence (P22059 1-807 M446W) with W446M
Outline: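 HCT-116 cells were treated with test compound at 50 nM or 10 nM over a time course including 24 h. Some samples also received proteasome inhibitor MG-132 or lactacystin. OSBP was measured by western blotting with polyclonal rabbit anti-OSBP (N-terminus) antibody. Data are n = 3, compared with vehicle-treated cells by two-tailed Student's t-test.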

[4] = system: sphingomyelin biosynthesis in CHO-K1 cells; assay: Sphingomyelin biosynthesis, [3H]serine pulse labeling, CHO-K1; assay type: cell-based, Chinese hamster; conditions: CHO-K1 cells
[5] = system: human cancer cell lines; assay type: cell-based
[6] = system: HCT-116 p21^−/− cells; assay: Cell viability assay, HCT-116 p21-/-; assay type: cell-based, human; conditions: GI50 after 48 h
Outline: (§1)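 HCT-116 p21+/+ and p21−/− cells were seeded in 96-well plates and rested 24 h. A time-zero plate was read with CellTiter-Blue (resazurin) after 90 min at 37 °C, fluorescence 544 nm ex / 590 nm em. Serially diluted test compound was added as 4× solution. Viability was re-read at 48 h and GI50 derived. For coadministration, 10 μM 25-OHC was added with test compound at 250 nM or 10 nM.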

[7] = system: HCT-116 p21^−/− cells stably transfected with shOSBP or shNT; assay: OSBP shRNA knockdown and dose-shift experiment; assay type: cell-based, human; conditions: 72 h
Outline: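 HCT-116 p21−/− cells were stably transfected with OSBP-targeting or nontargeting shRNA in the pSIREN-RetroQ vector. […] Values are mean ± s.d. of 3–4 experiments, compared with shNT cells by two-tailed Student's t-test.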

[8] = system: HeLa cells overexpressing wild-type OSBP; assay: Overexpression-viability assay, wild-type OSBP-Myc-His; assay type: cell-based, human; conditions: 48 h, versus lacZ
[9] = system: HeLa cells overexpressing ORP4L; assay: Overexpression-viability assay, ORP4L-Myc-His; assay type: cell-based, human; conditions: 48 h, versus lacZ
[10] = system: HCT-116 cells; assay: Suppression of antiproliferative activity by 25-OHC coadministration; assay type: cell-based, human
Outline: as §1

[11] = target: T3, OSBP; assay: OSBP localization by immunofluorescence microscopy, HCT-116; assay type: cell-based; conditions: HCT-116 cells, 4 h; 5 μM schweinfurthin A, 10 nM OSW-1, 20 nM cephalostatin 1
Outline: (§2)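 Cells on coverslips were grown 72 h, then given test compound or vehicle (4 h for HCT-116). They were fixed 10 min in 3.7% formaldehyde/PBS and permeabilised 5 min in 0.5% Triton X-100. Blocking used Image-iT FX, then 1% BSA/PBS. Rabbit anti-OSBP (N-terminus) and mouse anti-p230 were applied overnight at 4 °C, then Alexa Fluor secondaries for 60 min with Hoechst 33258. Imaging was by confocal microscopy.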

[12] = target: T3, OSBP; assay: OSBP localization by immunofluorescence microscopy, A549; assay type: cell-based; conditions: A549 cells
Outline: as §2

[13] = system: CERT; assay: CERT protein amount in treated cells; assay type: cell-based, human; conditions: GI90 concentration, HCT-116 or A549 cells
[14] = system: human cancer cell lines; conditions: cited from earlier work
[15] = system: HCT-116 p21^−/− cells; conditions: cited from earlier work

C[C@H](CCCC(C)(C)O)[C@H]1CC[C@H]2[C@@H]3CC=C4C[C@@H](O)CC[C@]4(C)[C@H]3CC[C@]12C [25-OHC, 25-hydroxycholesterol, reference compound]
pKd [1]: 7.39
pKd [2]: 7.09
Effect on OSBP levels (compound alone) ([3]; 25-OHC 10 μM): did not affect OSBP levels
Increase in the biosynthesis of sphingomyelin ([4]; 5 μM, 6 h): approximately four
Effect on sphingomyelin biosynthesis ([4]; GI90 dose (15 μM)): robust stimulation
Cytotoxicity [5]: not cytotoxic at concentrations up to 10 μM

C[C@@H]1[C@]2(O[C@H]3C=C4[C@@H]5CC[C@H]6Cc7nc8c(nc7C[C@]6(C)[C@H]5C[C@@H](O)[C@]4(C)[C@]31O)C[C@@H]1CC[C@H]3C4=CC[C@@H]5[C@H](C)[C@@]6(OC[C@]45C(=O)C[C@@H]3[C@@]1(C)C8)OC(C)(C)C[C@H]6O)O[C@](C)(CO)C[C@H]2O [cephalostatin 1, Cephalostatin 1]
pKi [1]: 7.51
pKi [2]: 7.51
p21^−/− selectivity of growth inhibition (HCT-116 p21^−/− versus wild-type) [6]: selectively growth-inhibitory
Sensitization by OSBP shRNA knockdown (GI50 shift shOSBP vs shNT) [7]: four
Desensitization factor by OSBP overexpression (relative GI30) [8]: 2–5
Desensitization factor by ORP4L overexpression (relative GI30) [9]: 2–5
Effect of 10 μM 25-OHC coadministration on growth inhibition ([10]; HCT-116 cells, 250 nM cephalostatin 1 or 10 nM OSW-1): nearly complete desensitization
inhibition at 0.25 µM ([10]; Homo sapiens, HCT-116, 48 h, read-out: Growth inhibition when administered alone): > 75%
OSBP localization [11]: partially localize to the plasma membrane
OSBP localization [12]: dispersal or vesiculation of OSBP
Reduction in OSBP protein levels ([3]; 50 nM, 24 h): approximately 75%
Amount of CERT protein [13]: not affected
GI50 (half-maximal inhibitory concentration) [14]: nanomolar range

CC(/C=C/C=C(C)/C=C/C=C(\C)C(=O)O)=C1/C(=O)C[C@H]2[C@@]3(C)CCC(=O)C(C)(C)[C@@H]3CC[C@]12C [stellettin E]
Times more growth-inhibitory to HCT-116 p21^−/− cells than to HCT-116 wild-type cells [15]: 117 times
